According to ChEMBL document CHEMBL4002548 (Eur J Med Chem, 2017):

Assays:
[1] = biological target: Vascular endothelial growth factor receptor 2 (Homo sapiens, UniProt P35968); assay: Inhibition of recombinant KDR (unknown origin) using poly (Glu, Tyr) 4:1 after 60 mins by ELISA method
KG-1 = assay: Antiproliferative activity against FGFR1-translocated human KG1 cells after 72 hrs by CCK8/SRB assay; assay type: functional, cell-based; conditions: KG-1, 72 h
How it was run: (§1)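 Cells seeded, then exposed next day to a range of compound concentrations for 72 h. Proliferation read by sulforhodamine B or CCK-8. IC50 obtained by four-parameter concentration–response curve fitting from two separate experiments. BaF3 lines stably express constitutively active TEL-FGFR4, TEL-KDR, CCDC6-RET or CCDC6-RET-V804M.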

[2] = biological target: T1, Fibroblast growth factor receptor 1 (Homo sapiens, UniProt P11362); assay: Inhibition of recombinant FGFR1 (unknown origin) using poly (Glu, Tyr) 4:1 after 60 mins by ELISA method
Target sequence in this assay (P11362 whole entry, the tested form may be a part): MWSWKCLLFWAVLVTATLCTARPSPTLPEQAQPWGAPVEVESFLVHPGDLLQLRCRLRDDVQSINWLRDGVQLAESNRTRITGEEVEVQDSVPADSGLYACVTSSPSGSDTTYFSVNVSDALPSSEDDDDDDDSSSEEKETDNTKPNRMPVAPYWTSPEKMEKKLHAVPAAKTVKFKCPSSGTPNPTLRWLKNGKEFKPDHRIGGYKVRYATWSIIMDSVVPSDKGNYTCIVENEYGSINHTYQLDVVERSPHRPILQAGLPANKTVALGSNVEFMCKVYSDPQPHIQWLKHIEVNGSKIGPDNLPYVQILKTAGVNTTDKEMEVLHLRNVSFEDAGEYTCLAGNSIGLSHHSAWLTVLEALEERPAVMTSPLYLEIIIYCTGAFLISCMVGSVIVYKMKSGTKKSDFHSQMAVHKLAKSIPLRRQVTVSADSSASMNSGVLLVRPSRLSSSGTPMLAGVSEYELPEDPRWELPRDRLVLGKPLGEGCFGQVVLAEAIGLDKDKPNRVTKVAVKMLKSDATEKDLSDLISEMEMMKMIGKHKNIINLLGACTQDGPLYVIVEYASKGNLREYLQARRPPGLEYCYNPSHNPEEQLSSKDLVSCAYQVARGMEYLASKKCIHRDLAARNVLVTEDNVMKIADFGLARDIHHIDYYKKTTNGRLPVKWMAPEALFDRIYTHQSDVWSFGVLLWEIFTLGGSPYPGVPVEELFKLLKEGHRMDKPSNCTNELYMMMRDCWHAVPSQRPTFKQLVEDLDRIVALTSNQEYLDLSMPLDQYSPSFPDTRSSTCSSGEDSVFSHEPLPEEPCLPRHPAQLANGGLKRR

BaF3 [3] = assay: Antiproliferative activity against mouse BAF3 cells expressing TEL-FGFR4 fusion protein after 72 hrs by CCK8/SRB assay; assay type: functional, cell-based; conditions: BaF3, 72 h; how it was run: as §1
NCI-H1581 [4] = assay: Antiproliferative activity against FGFR1-amplified human NCI-H1581 cells after 72 hrs by CCK8/SRB assay; conditions: NCI-H1581, 72 h
[5] = biological target: Tyrosine-protein kinase ABL1 (Homo sapiens, UniProt P00519); assay: Inhibition of recombinant ABL (unknown origin) using poly (Glu,Tyr) 4:1 as substrate after 60 mins by ELISA
Tyrosine-protein kinase ABL1, sequence (P00519 whole entry): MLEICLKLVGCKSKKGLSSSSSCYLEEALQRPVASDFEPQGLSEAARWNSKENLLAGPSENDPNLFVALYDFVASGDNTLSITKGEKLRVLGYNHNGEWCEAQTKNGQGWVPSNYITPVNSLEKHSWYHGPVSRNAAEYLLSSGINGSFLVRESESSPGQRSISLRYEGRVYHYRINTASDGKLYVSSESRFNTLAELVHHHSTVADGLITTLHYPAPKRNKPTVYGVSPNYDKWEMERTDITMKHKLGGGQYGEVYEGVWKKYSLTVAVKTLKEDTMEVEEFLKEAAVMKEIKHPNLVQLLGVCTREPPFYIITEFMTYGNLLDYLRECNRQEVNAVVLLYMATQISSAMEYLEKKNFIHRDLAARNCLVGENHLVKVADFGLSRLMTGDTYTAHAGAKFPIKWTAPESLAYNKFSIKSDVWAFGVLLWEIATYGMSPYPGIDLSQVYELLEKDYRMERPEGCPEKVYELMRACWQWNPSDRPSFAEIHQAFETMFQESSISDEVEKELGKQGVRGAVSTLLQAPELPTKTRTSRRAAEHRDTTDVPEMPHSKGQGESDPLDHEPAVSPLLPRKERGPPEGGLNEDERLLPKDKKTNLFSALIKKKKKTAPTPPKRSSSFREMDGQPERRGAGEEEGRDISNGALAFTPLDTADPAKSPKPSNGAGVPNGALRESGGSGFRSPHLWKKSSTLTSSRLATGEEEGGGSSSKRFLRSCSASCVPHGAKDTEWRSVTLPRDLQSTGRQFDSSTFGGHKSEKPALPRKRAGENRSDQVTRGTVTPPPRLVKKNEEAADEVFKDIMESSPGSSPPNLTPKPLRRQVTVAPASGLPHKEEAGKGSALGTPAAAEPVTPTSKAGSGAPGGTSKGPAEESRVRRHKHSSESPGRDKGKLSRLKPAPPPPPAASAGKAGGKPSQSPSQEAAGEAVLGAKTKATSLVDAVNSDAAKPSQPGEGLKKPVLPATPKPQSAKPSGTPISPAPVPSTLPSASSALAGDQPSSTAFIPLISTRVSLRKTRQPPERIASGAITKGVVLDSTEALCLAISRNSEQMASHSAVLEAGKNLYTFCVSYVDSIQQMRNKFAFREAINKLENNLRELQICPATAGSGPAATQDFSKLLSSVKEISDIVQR

SNU-16 [6] = assay: Antitumor activity against FGFR2-amplified human SNU16 cells xenografted in nude mouse assessed as tumor growth inhibition at 20 mg/kg, po qd administered for 18 days and measured on day 18 post last dose relative to vehicle-treated control; assay type: functional; conditions: SNU-16, po, 432 h, read-out: TGI
How it was run: (§2)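 Male nude mice, 4-6 weeks old, kept under SPF conditions. Tumours grown s.c. from 5×10^6 cells, then passaged as 1 mm³ fragments by trocar. Randomised at 120–150 mm³ (n=6 treated, 12 vehicle). Compound given orally once daily, 10 days for NCI-H1581 and 18 days for SNU16. Calipers twice weekly; V = L×W²/2. TGI taken on final day from volume change versus vehicle.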

[7] = biological target: Epidermal growth factor receptor (Homo sapiens, UniProt P00533); assay: Inhibition of recombinant EGFR (unknown origin) using poly (Glu,Tyr) 4:1 as substrate after 60 mins by ELISA
[8] = biological target: Vascular endothelial growth factor receptor 1 (Homo sapiens, UniProt P17948); assay: Inhibition of recombinant VEGFR1 (unknown origin) using poly (Glu,Tyr) 4:1 as substrate after 60 mins by ELISA
SNU-16 [9] = assay: Antiproliferative activity against FGFR2-amplified human SNU16 cells after 72 hrs by CCK8/SRB assay; assay type: functional, cell-based; conditions: SNU-16, 72 h; how it was run: as §1
BaF3 [10] = assay: Antiproliferative activity against mouse BAF3 cells expressing TEL-KDR fusion protein after 72 hrs by CCK8/SRB assay; assay type: functional, cell-based; conditions: BaF3, 72 h; how it was run: as §1
[11] = biological target: T1, Fibroblast growth factor receptor 1; assay: Inhibition of FGFR1 phosphorylation in FGFR1 translocated human KG1 cells after 2 hrs by Western blot method
How it was run: (§3)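 KG1 cells treated with a range of compound concentrations for 2 h at 37 °C, then lysed in 1× SDS sample buffer. Lysates resolved by SDS–PAGE and blotted. Probes: phospho-FGFR1, FGFR, phospho-PLCγ, PLCγ, phospho-ERK1/2, ERK1/2, with GAPDH as loading control. Detection by HRP secondary and enhanced chemiluminescence.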
Target sequence in this assay (P11362 22-822 limits assumed): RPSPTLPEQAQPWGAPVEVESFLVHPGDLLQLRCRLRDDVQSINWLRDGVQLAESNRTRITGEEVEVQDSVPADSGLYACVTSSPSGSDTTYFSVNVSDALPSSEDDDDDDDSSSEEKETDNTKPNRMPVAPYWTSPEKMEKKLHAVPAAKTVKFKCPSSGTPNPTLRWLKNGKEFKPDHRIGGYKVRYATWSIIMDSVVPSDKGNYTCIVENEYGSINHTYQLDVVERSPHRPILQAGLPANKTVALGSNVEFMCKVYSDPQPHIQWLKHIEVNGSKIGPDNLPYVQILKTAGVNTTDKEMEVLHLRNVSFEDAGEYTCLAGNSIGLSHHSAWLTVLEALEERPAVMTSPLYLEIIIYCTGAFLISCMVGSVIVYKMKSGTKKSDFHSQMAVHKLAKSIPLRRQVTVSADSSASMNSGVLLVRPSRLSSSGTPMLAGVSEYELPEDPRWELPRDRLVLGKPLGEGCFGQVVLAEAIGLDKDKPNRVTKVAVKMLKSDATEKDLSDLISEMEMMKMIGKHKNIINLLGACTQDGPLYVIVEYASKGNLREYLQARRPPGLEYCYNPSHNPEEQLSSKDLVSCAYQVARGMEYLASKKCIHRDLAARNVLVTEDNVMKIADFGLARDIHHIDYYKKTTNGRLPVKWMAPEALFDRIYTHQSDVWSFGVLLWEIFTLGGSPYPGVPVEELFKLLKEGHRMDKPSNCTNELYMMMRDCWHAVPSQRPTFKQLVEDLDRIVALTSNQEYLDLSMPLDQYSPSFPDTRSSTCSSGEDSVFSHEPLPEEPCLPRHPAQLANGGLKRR

[12] = Inhibition of recombinant RET […] mutant (unknown origin) using poly (Glu,Tyr) 4:1 as substrate after 60 mins by ELISA; parameters: species or system Homo sapiens
How it was run: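 Poly(Glu,Tyr) 4:1 pre-coated at 20 µg/mL as substrate. Reaction with 10 µmol/L ATP in HEPES pH 7.4 buffer containing MgCl2, MnCl2, Na3VO4 and DTT; compound in 1% DMSO, with 1% DMSO as negative control; started by adding kinase. Run 60 min at 37 °C. Phosphotyrosine detected with PY99 and HRP anti-mouse IgG, o-phenylenediamine colour read at 490 nm. IC50 from inhibition curves, two separate experiments.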

NCI-H1581 [13] = assay: Antitumor activity against FGFR1-amplified human NCI-H1581 cells xenografted in nude mouse assessed as tumor growth inhibition at 5 mg/kg, po qd administered for 10 days and measured on day 10 post last dose relative to vehicle-treated control; assay type: functional; conditions: 240 h, read-out: TGI; how it was run: as §2
BaF3 [14] = assay: Antiproliferative activity against mouse BAF3 cells expressing CCDC6-RET fusion protein after 72 hrs by CCK8/SRB assay; assay type: functional, cell-based; conditions: BaF3, 72 h; how it was run: as §1
[15] = AUC (0 to 24 hrs) in mouse at 10 mg/kg, po; assay type: ADME, organism-based; parameters: time < 24 hr, dose 10 mg/kg, route oral; conditions: in vivo
NCI-H1581 [16] = assay: Antitumor activity against FGFR1-amplified human NCI-H1581 cells xenografted in nude mouse assessed as tumor growth inhibition at 20 mg/kg, po qd administered for 10 days and measured on day 10 post last dose relative to vehicle-treated control; assay type: functional; conditions: 240 h, read-out: TGI; how it was run: as §2
[17] = biological target: Fibroblast growth factor receptor 2 (Homo sapiens, UniProt P21802); assay: Inhibition of recombinant FGFR2 (unknown origin) using poly (Glu,Tyr) 4:1 as substrate after 60 mins by ELISA
[18] = biological target: T1, Fibroblast growth factor receptor 1; assay: Inhibition of FGFR1 in FGFR1 translocated human KG1 cells assessed as suppression of PLCgamma phosphorylation after 2 hrs by Western blot analysis; how it was run: as §3
Target sequence in this assay (P11362 22-822 limits assumed): as above

[19] = biological target: Platelet-derived growth factor receptor alpha (Homo sapiens, UniProt P16234); assay: Inhibition of recombinant PDGFRalpha (unknown origin) using poly (Glu,Tyr) 4:1 as substrate after 60 mins by ELISA
[20] = biological target: Platelet-derived growth factor receptor beta (Homo sapiens, UniProt P09619); assay: Inhibition of recombinant PDGFRbeta (unknown origin) using poly (Glu,Tyr) 4:1 as substrate after 60 mins by ELISA
[21] = biological target: Proto-oncogene tyrosine-protein kinase receptor Ret (Homo sapiens, UniProt P07949); assay: Inhibition of recombinant RET (unknown origin) using poly (Glu,Tyr) 4:1 as substrate after 60 mins by ELISA
[22] = biological target: T1, Fibroblast growth factor receptor 1; assay: Inhibition of FGFR1 in FGFR1 translocated human KG1 cells assessed as suppression of phosphorylated ERK after 2 hrs by Western blot analysis; how it was run: as §3
Target sequence in this assay (P11362 22-822 limits assumed): as above

RT-112 = assay: Antiproliferative activity against FGFR3-amplified human RT112 cells after 72 hrs by CCK8/SRB assay; assay type: functional, cell-based; conditions: RT-112, 72 h; how it was run: as §1
[23] = biological target: Fibroblast growth factor receptor 4 (Homo sapiens, UniProt P22455); assay: Inhibition of recombinant FGFR4 (unknown origin) using poly (Glu,Tyr) 4:1 as substrate after 60 mins by ELISA
BaF3 [24] = assay: Antiproliferative activity against mouse BAF3 cells expressing CCDC6-RET […] mutant after 72 hrs by CCK8/SRB assay; assay type: functional, cell-based; conditions: BaF3, 72 h; how it was run: as §1
[25] = biological target: Fibroblast growth factor receptor 3 (Homo sapiens, UniProt P22607); assay: Inhibition of recombinant FGFR3 (unknown origin) using poly (Glu,Tyr) 4:1 as substrate after 60 mins by ELISA
Fibroblast growth factor receptor 3, sequence (P22607 whole entry): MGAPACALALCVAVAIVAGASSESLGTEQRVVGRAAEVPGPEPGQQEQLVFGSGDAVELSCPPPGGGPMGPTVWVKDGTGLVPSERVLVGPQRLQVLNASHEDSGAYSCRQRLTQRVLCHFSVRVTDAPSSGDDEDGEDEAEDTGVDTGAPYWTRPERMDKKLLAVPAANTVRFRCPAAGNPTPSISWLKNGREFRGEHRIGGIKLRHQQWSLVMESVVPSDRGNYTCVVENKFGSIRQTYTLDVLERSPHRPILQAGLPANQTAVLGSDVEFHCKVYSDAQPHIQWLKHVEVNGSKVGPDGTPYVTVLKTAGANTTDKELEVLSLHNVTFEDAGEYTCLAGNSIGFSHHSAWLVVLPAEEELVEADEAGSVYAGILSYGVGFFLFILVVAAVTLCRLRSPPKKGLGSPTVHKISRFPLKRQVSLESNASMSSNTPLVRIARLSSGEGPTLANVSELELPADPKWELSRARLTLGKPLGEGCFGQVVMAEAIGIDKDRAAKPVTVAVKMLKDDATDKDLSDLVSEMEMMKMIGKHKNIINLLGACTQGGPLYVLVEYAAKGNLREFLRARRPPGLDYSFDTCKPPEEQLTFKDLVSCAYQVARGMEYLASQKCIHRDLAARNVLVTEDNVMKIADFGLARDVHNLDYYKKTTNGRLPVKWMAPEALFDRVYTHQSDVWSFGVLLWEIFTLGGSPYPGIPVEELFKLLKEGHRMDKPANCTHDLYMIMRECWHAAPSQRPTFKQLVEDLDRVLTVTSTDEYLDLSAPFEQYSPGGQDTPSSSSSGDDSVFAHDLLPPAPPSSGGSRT

[26] = biological target: Proto-oncogene tyrosine-protein kinase Src (Homo sapiens, UniProt P12931); assay: Inhibition of recombinant c-Src (unknown origin) using poly (Glu,Tyr) 4:1 as substrate after 60 mins by ELISA
SNU-16 [27] = assay: Antitumor activity against FGFR2-amplified human SNU16 cells xenografted in nude mouse assessed as tumor growth inhibition at 30 mg/kg, po qd administered for 18 days and measured on day 18 post last dose relative to vehicle-treated control; assay type: functional; conditions: SNU-16, po, 432 h, read-out: TGI; how it was run: as §2

Vascular endothelial growth factor receptor 2, sequence (P35968 whole entry): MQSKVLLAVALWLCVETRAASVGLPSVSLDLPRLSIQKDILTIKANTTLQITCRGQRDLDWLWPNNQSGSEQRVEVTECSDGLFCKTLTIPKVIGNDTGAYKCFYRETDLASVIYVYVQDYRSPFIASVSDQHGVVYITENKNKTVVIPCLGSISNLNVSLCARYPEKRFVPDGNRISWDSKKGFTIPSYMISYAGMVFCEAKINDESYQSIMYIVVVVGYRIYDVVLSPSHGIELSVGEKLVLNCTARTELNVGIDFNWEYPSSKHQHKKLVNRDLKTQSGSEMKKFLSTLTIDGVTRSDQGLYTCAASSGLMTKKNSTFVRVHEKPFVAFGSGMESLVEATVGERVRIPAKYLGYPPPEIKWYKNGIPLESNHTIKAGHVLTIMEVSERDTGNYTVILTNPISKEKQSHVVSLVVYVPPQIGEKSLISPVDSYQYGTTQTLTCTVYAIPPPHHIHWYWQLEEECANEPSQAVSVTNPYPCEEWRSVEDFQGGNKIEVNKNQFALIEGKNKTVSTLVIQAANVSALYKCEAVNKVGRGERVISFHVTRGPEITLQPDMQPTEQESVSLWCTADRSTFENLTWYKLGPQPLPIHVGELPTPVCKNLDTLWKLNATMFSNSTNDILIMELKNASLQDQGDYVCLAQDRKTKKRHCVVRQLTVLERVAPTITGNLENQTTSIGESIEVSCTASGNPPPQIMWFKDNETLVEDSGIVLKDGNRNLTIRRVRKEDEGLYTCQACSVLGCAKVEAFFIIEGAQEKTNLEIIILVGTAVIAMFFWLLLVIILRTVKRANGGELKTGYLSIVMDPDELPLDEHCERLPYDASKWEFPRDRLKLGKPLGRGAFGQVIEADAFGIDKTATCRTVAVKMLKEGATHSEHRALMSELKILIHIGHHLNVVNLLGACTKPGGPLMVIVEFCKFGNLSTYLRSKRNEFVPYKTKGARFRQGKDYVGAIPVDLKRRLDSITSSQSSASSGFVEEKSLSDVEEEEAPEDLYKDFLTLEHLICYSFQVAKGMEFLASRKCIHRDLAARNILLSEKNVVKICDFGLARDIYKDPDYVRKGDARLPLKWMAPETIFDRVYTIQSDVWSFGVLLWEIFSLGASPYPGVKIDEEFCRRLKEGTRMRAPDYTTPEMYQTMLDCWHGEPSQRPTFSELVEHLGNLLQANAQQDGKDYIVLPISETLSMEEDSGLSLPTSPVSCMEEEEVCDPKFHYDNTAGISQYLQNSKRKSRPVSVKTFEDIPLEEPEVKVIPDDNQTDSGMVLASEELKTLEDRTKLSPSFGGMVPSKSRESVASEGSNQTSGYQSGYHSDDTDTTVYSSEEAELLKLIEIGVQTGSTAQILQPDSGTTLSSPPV

CCN(CC)c1cncc(C#Cc2cc(C(=O)Nc3ccc(CN4CCN(C)CC4)c(C(F)(F)F)c3)ccc2C)c1
IC50 [1]: 105 nM
IC50 (KG-1): 58.3 nM

CN1CCN(Cc2ccc(NC(=O)c3cccc(C#Cc4cncc5ccccc45)c3)cc2C(F)(F)F)CC1
IC50 [1]: 2.5 nM
IC50 (KG-1): 67.6 nM

Cc1ccc(C(=O)Nc2ccc(CN3CCN(C)CC3)c(C(F)(F)F)c2)cc1C#Cc1cncc2c1ccn2C
IC50 [1]: 63.5 nM
IC50 (KG-1): 10 nM

Cc1ccc(C(=O)Nc2ccc(CN3CCN(C)CC3)c(C(F)(F)F)c2)cc1C#Cc1cncc(NC(C)C)c1
IC50 [1]: 59.9 nM
IC50 (KG-1): 84.5 nM

Cc1ccc(C(=O)Nc2ccc(CN3CCN(C)CC3)c(C(F)(F)F)c2)cc1C#Cc1cncc(N2CCOCC2)c1
IC50 [1]: 89.9 nM
IC50 (KG-1): 24.3 nM

CN1CCN(Cc2ccc(NC(=O)c3cccc(C#Cc4cncc5ccccc45)n3)cc2C(F)(F)F)CC1
IC50 [2]: > 100 nM

COc1cncc(C#Cc2cc(C(=O)Nc3ccc(CN4CCN(C)CC4)c(C(F)(F)F)c3)ccc2C)c1
IC50 [2]: 12.8 nM
IC50 [1]: 110 nM
IC50 (KG-1): 125 nM

CN1CCN(Cc2ccc(NC(=O)c3cc(C#Cc4cncc5ccccc45)ccn3)cc2C(F)(F)F)CC1
IC50 (KG-1): > 500 nM

CN1CCN(Cc2ccc(NC(=O)c3ccc(F)c(C#Cc4cncc5ccccc45)c3)cc2C(F)(F)F)CC1
IC50 [1]: 5.5 nM
IC50 (KG-1): 27.8 nM

CN1CCN(Cc2ccc(NC(=O)c3ccc(Cl)c(C#Cc4cncc(N5CCOCC5)c4)c3)cc2C(F)(F)F)CC1
IC50 (BaF3 [3]): 131 nM
IC50 (NCI-H1581 [4]): 57 nM
IC50 [5]: 23.2 nM
inhibition in vivo at 20 mg/kg (SNU-16 [6]): 93.9%
IC50 [7]: > 100 nM
IC50 [8]: 62.7 nM
IC50 (SNU-16 [9]): 26.4 nM
IC50 (BaF3 [10]): 489 nM
inhibition [11]: Dose-dependent effect
IC50 [12]: 7.5 nM
IC50 [2]: 0.5 nM
inhibition in vivo at 5 mg/kg (NCI-H1581 [13]): 8.3%
IC50 (BaF3 [14]): 37.2 nM
AUC(0-t) at 24 h [15]: 11400 ng·h/mL
inhibition in vivo at 20 mg/kg (NCI-H1581 [16]): 73.4%
IC50 [17]: 0.3 nM
inhibition [18]: Dose-dependent effect
IC50 [19]: 5.6 nM
IC50 [20]: 5.5 nM
IC50 [1]: 48.7 nM
IC50 [21]: 1.3 nM
IC50 (KG-1): 7.5 nM
inhibition [22]: Dose-dependent effect
IC50 (RT-112): 514 nM
IC50 [23]: 5.5 nM
IC50 (BaF3 [24]): 33.4 nM
IC50 [25]: 1 nM
IC50 [26]: 10.8 nM

Cc1ccc(C(=O)Nc2ccc(CN3CCN(C)CC3)c(C(F)(F)F)c2)cc1C#Cc1cncc(N2CCCC2)c1
IC50 [1]: 108 nM
IC50 (KG-1): 119 nM

CN1CCN(Cc2ccc(NC(=O)c3ccc(Cl)c(C#Cc4cncc5ccccc45)c3)cc2C(F)(F)F)CC1
IC50 [1]: 91.4 nM
IC50 (KG-1): 88.2 nM

CN1CCN(Cc2ccc(NC(=O)c3ccc(C(F)(F)F)c(C#Cc4cncc5ccccc45)c3)cc2C(F)(F)F)CC1
IC50 [2]: > 100 nM
IC50 (KG-1): > 500 nM

Cc1ccc(C(=O)Nc2ccc(CN3CCN(C)CC3)c(C(F)(F)F)c2)cc1C#Cc1cnc2cccnn12 [PONATINIB]
IC50 (NCI-H1581 [4]): 194 nM
IC50 (SNU-16 [9]): 33.6 nM
IC50 [12]: 1.9 nM
inhibition in vivo at 30 mg/kg (SNU-16 [27]): 75.3%
IC50 (KG-1): 17.2 nM
IC50 (RT-112): 736 nM
IC50 (BaF3 [24]): 71.5 nM

COc1cc(CCc2cc(NC(=O)c3ccc(N4C[C@@H](C)N[C@@H](C)C4)cc3)n[nH]2)cc(OC)c1 [FEXAGRATINIB]
inhibition in vivo at 20 mg/kg (NCI-H1581 [16]): 79.5%

CC(C)c1ccc(C(=O)Nc2ccc(CN3CCN(C)CC3)c(C(F)(F)F)c2)cc1C#Cc1cncc2ccccc12
IC50 [2]: > 100 nM

Cc1ccc(C(=O)Nc2ccc(CN3CCN(C)CC3)c(C(F)(F)F)c2)cc1C#Cc1cncc(N2CCN(C)CC2)c1
IC50 [2]: 5.7 nM
IC50 [1]: 21.8 nM
IC50 (KG-1): 21.7 nM

CN1CCN(Cc2ccc(NC(=O)c3cncc(C#Cc4cncc5ccccc45)c3)cc2C(F)(F)F)CC1
IC50 [1]: 2.6 nM
IC50 (KG-1): > 500 nM

CN1CCN(Cc2ccc(NC(=O)c3ccnc(C#Cc4cncc5ccccc45)n3)cc2C(F)(F)F)CC1
IC50 (KG-1): > 500 nM

Cc1ccc(C(=O)Nc2ccc(CN3CCN(C)CC3)c(C(F)(F)F)c2)cc1C#Cc1cncc2ccccc12
IC50 [2]: 1.2 nM
IC50 [1]: 79.1 nM
IC50 (KG-1): 175 nM

COc1ccc(C(=O)Nc2ccc(CN3CCN(C)CC3)c(C(F)(F)F)c2)cc1C#Cc1cncc2ccccc12
IC50 (KG-1): > 500 nM

CN1CCN(Cc2ccc(NC(=O)c3ccnc(C#Cc4cncc5ccccc45)c3)cc2C(F)(F)F)CC1
IC50 [1]: 6.5 nM
IC50 (KG-1): 427 nM

Cc1ccc(C(=O)Nc2ccc(CN3CCN(C)CC3)c(C(F)(F)F)c2)cc1C#Cc1cncc2[nH]ccc12
IC50 [1]: > 100 nM
IC50 (KG-1): 490 nM
